ChEMBL document CHEMBL1687912, “Sugar-based enantiomeric and conformationally constrained pyrrolo[2,1-c][1,4]-benzodiazepines as potential GABAA ligands” (J Med Chem, 2011)

Species on record: Rattus norvegicus
Experiment: Displacement of [3H]flunitrazepam from GABAA receptor in rat cortical membrane assessed as [3H]flunitrazepam binding at 100 uM after 90 mins by scintillation counting
Type: cell membranes
How it was run: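 Rat frontal cortex membranes (sucrose homogenate, ultracentrifuged pellets in 50 mM Tris-HCl pH 7.4), 0.3 mg protein per tube, incubated 90 min at 4 °C with 1 nM [3H]flunitrazepam ± 100 μM test compound (final; benzyl-sugar analogues from ethanol stock). Nonspecific binding with 100 μM flumazenil. Rapid GF/B filtration, ice-cold buffer washes, scintillation counting; expressed as % specific binding; three independent experiments in triplicate.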

Row | SMILES | Activity [%]
1 | CN1C(=O)[C@@H]2C[C@]3(CN2C(=O)c2cc(Br)ccc21)O[C@@H](COCc1ccccc1)[C@H](OCc1ccccc1)[C@H]3OCc1ccccc1 | 93.2
2 | CN1C(=O)[C@H]2C[C@@]3(CN2C(=O)c2ccccc21)O[C@H](COCc1ccccc1)[C@@H](OCc1ccccc1)[C@@H]3OCc1ccccc1 | 96.4
3 | O=C1Nc2ccccc2C(=O)N2CCC[C@@H]12 | 95.5
4 | CN1C(=O)[C@@H]2CCCN2C(=O)c2cc([N+](=O)[O-])ccc21 | 63.4
5 | O=C1Nc2ccc([N+](=O)[O-])cc2C(=O)N2C[C@]3(C[C@H]12)O[C@H](COCc1ccccc1)[C@@H](OCc1ccccc1)[C@@H]3OCc1ccccc1 | 101
6 | CN1C(=O)[C@@H]2C[C@]3(CN2C(=O)c2cc([N+](=O)[O-])ccc21)O[C@@H](COCc1ccccc1)[C@H](OCc1ccccc1)[C@H]3OCc1ccccc1 | 82.8
7 | CN1C(=O)[C@@H]2C[C@]3(CN2C(=O)c2cc(Cl)ccc21)O[C@@H](COCc1ccccc1)[C@H](OCc1ccccc1)[C@H]3OCc1ccccc1 | 82.3
8 | O=C1Nc2ccccc2C(=O)N2C[C@@]3(C[C@@H]12)O[C@@H](COCc1ccccc1)[C@H](OCc1ccccc1)[C@H]3OCc1ccccc1 | 96.3
9 | Nc1ccc2c(c1)C(=O)N1C[C@]3(C[C@@H]1C(=O)N2)O[C@H](CO)[C@@H](O)[C@@H]3O | 80.2
10 | CN1C(=O)[C@@H]2C[C@]3(CN2C(=O)c2ccccc21)O[C@@H](COCc1ccccc1)[C@H](OCc1ccccc1)[C@H]3OCc1ccccc1 | 106
11 | CN1C(=O)[C@H]2C[C@@]3(CN2C(=O)c2cc(Cl)ccc21)O[C@H](COCc1ccccc1)[C@@H](OCc1ccccc1)[C@@H]3OCc1ccccc1 | 92.9
12 | CN1C(=O)[C@H]2C[C@@]3(CN2C(=O)c2cc(Br)ccc21)O[C@H](COCc1ccccc1)[C@@H](OCc1ccccc1)[C@@H]3OCc1ccccc1 | 111
13 | O=C1Nc2ccccc2C(=O)N2CCC[C@H]12 | 97
14 | O=C1Nc2ccccc2C(=O)N2C[C@]3(C[C@H]12)O[C@H](COCc1ccccc1)[C@@H](OCc1ccccc1)[C@@H]3OCc1ccccc1 | 112
15 | CN1C(=O)[C@H]2CCCN2C(=O)c2cc([N+](=O)[O-])ccc21 | 80.2
16 | O=C1Nc2ccc([N+](=O)[O-])cc2C(=O)N2C[C@@]3(C[C@@H]12)O[C@@H](COCc1ccccc1)[C@H](OCc1ccccc1)[C@H]3OCc1ccccc1 | 69.6
17 | CN1C(=O)[C@H]2C[C@@]3(CN2C(=O)c2cc([N+](=O)[O-])ccc21)O[C@H](COCc1ccccc1)[C@@H](OCc1ccccc1)[C@@H]3OCc1ccccc1 | 74.9

Further lines, results first:

Row | Activity [%] | SMILES
18 | 70.6 | CN1C(=O)[C@H]2C[C@@]3(CN2C(=O)c2cc(N)ccc21)O[C@H](CO)[C@@H](O)[C@@H]3O
19 | 112 | CN1C(=O)[C@@H]2C[C@]3(CN2C(=O)c2ccccc21)O[C@@H](CO)[C@H](O)[C@H]3O
20 | 84.2 | CN1C(=O)[C@H]2C[C@@]3(CN2C(=O)c2cc(Br)ccc21)O[C@H](CO)[C@@H](O)[C@@H]3O
21 | 83.5 | CN1C(=O)[C@@H]2C[C@]3(CN2C(=O)c2cc(N)ccc21)O[C@@H](CO)[C@H](O)[C@H]3O
22 | 110 | O=C1Nc2ccccc2C(=O)N2C[C@@]3(C[C@@H]12)O[C@@H](CO)[C@H](O)[C@H]3O
23 | 73.7 | CN1C(=O)[C@H]2C[C@@]3(CN2C(=O)c2cc(Cl)ccc21)O[C@H](CO)[C@@H](O)[C@@H]3O
24 | 93 | CN1C(=O)[C@H]2C[C@@]3(CN2C(=O)c2ccccc21)O[C@H](CO)[C@@H](O)[C@@H]3O
25 | 78.2 | O=C1Nc2ccccc2C(=O)N2C[C@]3(C[C@H]12)O[C@H](CO)[C@@H](O)[C@@H]3O
26 | 73.9 | Nc1ccc2c(c1)C(=O)N1C[C@@]3(C[C@H]1C(=O)N2)O[C@@H](CO)[C@H](O)[C@H]3O
27 | 77 | CN1C(=O)[C@@H]2C[C@]3(CN2C(=O)c2cc(Cl)ccc21)O[C@@H](CO)[C@H](O)[C@H]3O
28 | 82.2 | CN1C(=O)[C@@H]2C[C@]3(CN2C(=O)c2cc(Br)ccc21)O[C@@H](CO)[C@H](O)[C@H]3O
